From paper PMC4298701 (Diabetes, 2007)
pIC50: −log10 of the molar value.

Tests used:
[1] = Plasma levels of AMP-DNM in mice; assay type: in vivo
Summary of the method: (§1)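 Plasma test compound was measured by HPLC followed by mass spectrometry, with blood taken by tail vein, retro-orbital or cardiac puncture. Half-life was determined in mice and rats. For plasma concentration, six-week-old C57Bl/6J mice (n = 4) were dosed at 25 mg·kg−1·day−1 for 14 days and sampled during treatment; mean ± SE.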

[2] = Plasma levels, accumulation and metabolism after administration to rodents; assay type: in vivo
sphingomyelinase = molecular target: T1, sphingomyelinase (Homo sapiens, UniProt P17405); test: Sphingomyelinase inhibition; assay type: biochemical; conditions: at a concentration <1 μmol/l
T1 sequence (P17405 47-631): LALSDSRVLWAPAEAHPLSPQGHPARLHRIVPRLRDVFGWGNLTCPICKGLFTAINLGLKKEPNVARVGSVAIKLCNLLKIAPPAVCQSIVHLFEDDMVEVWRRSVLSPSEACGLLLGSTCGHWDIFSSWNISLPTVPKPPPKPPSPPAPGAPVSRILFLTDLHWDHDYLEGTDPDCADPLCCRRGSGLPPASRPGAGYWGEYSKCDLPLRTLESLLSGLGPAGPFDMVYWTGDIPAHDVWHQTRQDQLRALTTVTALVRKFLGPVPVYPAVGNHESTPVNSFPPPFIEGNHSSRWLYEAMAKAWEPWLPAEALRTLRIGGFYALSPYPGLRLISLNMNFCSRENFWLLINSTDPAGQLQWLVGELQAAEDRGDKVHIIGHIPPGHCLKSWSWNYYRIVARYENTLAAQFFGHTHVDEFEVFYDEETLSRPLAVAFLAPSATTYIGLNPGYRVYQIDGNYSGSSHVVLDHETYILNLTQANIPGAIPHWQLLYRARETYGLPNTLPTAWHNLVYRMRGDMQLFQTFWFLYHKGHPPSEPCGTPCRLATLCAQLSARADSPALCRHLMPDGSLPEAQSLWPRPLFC

ob/ob mice [3] = test: Ceramide and glucosylceramide in liver and muscle of ob/ob mice; assay type: in vivo
3T3-L1 adipocytes [4] = test: Cell surface expression of GM3; assay type: cell-based; conditions: 10 μmol/l AMP-DNM, TNF-α 0.6 nmol/l, 24 h
Summary of the method: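 Fully differentiated 3T3-L1 adipocytes were serum-deprived in DMEM plus 1% BSA and treated for 24 h with vehicle, test compound (10 μmol/l) and/or TNF-α (0.6 nmol/l). Basal cells (no insulin) were stained with monoclonal anti-GM3 and FITC- or Alexa 488-conjugated secondary antibody, then read by flow cytometry as % viable cells GM3-positive. Means ± SE of four independent experiments.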

[5] = tested on: C57Bl/6J mice fed a high-fat diet; test: Glucose homeostasis in high-fat diet-induced glucose-intolerant C57Bl/6J mice; assay type: in vivo; conditions: high-fat diet C57Bl/6J mice, 2 weeks, ± SD
Summary of the method: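 C57Bl/6J mice were made glucose-intolerant by 4 weeks on a high-fat diet (16.4% protein, 25.5% carbohydrate, 58.0% fat). They then received test compound by daily oral gavage at 0, 5 or 25 mg·kg−1·day−1 for 2 weeks, n = 8 per group. Fasted blood glucose was measured; means ± SD.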

C57Bl/6J mice = test: Ceramide and glycosphingolipids in liver and muscle of normal C57Bl/6J mice; assay type: in vivo
3T3-L1 adipocytes [6] = test: Sphingolipid content of 3T3-L1 adipocytes; assay type: cell-based; conditions: TNF-α 0.6 nmol/l + AMP-DNM 10 μmol/l, 24 h, mean ± SE
[7] = tested on: endoplasmic reticulum–trimming α-glucosidases; test: ER-trimming α-glucosidases inhibition; assay type: biochemical; conditions: at a concentration <1 μmol/l
[8] = molecular target: debranching enzyme (α-1, 6-glucosidase) (Homo sapiens, UniProt P35573); test: Debranching enzyme, erythrocyte preparation; assay type: biochemical; conditions: at a concentration <1 μmol/l; data not shown
ZDF rats [9] = test: Ceramide and glycosphingolipid levels in liver of ZDF rats; assay type: in vivo; conditions: mean ± SD
acid α-glucosidase = acid α-glucosidase (Homo sapiens, UniProt P10253); test: Acid α-glucosidase inhibition; assay type: biochemical; conditions: at a concentration <1 μmol/l
3T3-L1 adipocytes [10] = test: Insulin signaling in TNF-α-treated 3T3-L1 adipocytes; assay type: cell-based; conditions: 10 μmol/l AMP-DNM, TNF-α 0.6 nmol/l, 24 h
[11] = Plasma levels of AMP-DNM in rats; assay type: in vivo
Summary of the method: as §1

sucrase = sucrase (Rattus norvegicus, UniProt P23739); test: Sucrase, homogenates of freshly isolated rat intestine; assay type: biochemical; conditions: read-out: IC50 sucrase; rat intestine homogenate
ob/ob mice [12] = test: Hyperinsulinemic-euglycemic clamp in ob/ob mice; assay type: in vivo; conditions: 25 mg · kg body wt−1 · day−1, clamp
maltase = test: Maltase, homogenates of freshly isolated rat intestine; assay type: biochemical; conditions: read-out: IC50 maltase; rat intestine homogenate
rodents = test: Tolerability in rodents; assay type: in vivo; conditions: up to 100 mg · kg−1 · day−1 for 2 months
ZDF rats [13] = test: A1C in ZDF rats; assay type: in vivo
ob/ob mice [14] = test: Glucose homeostasis, A1C and liver lipids/glycogen in ob/ob mice; assay type: in vivo
Summary of the method: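 ob/ob mice (C57Bl/6J background) were fed diet containing test compound at 25 mg·kg−1·day−1, with wild-type mice as reference; A1C was measured after 9 weeks. For oral glucose tolerance, animals were fasted >6 h and gavaged with glucose (1 or 2 g/kg). […] Means ± SE; two-tailed Student's t test.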

glycogen synthase = test: Glycogen synthase inhibition; assay type: biochemical; conditions: at a concentration <1 μmol/l; data not shown
[15] = In vitro incubation with microsomes; assay type: in vitro ADME; conditions: 4 h; not shown
[16] = oral administration of 25 mg/kg body wt
[17] = 25 mg AMP-DNM/kg, 2 weeks, mean ± SD
[18] = C57Bl/6J mice, 25 mg · kg−1 · day−1, 14 days
[19] = normal C57Bl/6J mice, 25 mg AMP-DNM/kg, 2 weeks, mean ± SD
[20] = with insulin (100 nmol/l, 5 min)
[21] = ob/ob mice, 25 mg · kg body wt−1 · day−1

Chain of debranching enzyme (α-1, 6-glucosidase) (P35573 whole entry): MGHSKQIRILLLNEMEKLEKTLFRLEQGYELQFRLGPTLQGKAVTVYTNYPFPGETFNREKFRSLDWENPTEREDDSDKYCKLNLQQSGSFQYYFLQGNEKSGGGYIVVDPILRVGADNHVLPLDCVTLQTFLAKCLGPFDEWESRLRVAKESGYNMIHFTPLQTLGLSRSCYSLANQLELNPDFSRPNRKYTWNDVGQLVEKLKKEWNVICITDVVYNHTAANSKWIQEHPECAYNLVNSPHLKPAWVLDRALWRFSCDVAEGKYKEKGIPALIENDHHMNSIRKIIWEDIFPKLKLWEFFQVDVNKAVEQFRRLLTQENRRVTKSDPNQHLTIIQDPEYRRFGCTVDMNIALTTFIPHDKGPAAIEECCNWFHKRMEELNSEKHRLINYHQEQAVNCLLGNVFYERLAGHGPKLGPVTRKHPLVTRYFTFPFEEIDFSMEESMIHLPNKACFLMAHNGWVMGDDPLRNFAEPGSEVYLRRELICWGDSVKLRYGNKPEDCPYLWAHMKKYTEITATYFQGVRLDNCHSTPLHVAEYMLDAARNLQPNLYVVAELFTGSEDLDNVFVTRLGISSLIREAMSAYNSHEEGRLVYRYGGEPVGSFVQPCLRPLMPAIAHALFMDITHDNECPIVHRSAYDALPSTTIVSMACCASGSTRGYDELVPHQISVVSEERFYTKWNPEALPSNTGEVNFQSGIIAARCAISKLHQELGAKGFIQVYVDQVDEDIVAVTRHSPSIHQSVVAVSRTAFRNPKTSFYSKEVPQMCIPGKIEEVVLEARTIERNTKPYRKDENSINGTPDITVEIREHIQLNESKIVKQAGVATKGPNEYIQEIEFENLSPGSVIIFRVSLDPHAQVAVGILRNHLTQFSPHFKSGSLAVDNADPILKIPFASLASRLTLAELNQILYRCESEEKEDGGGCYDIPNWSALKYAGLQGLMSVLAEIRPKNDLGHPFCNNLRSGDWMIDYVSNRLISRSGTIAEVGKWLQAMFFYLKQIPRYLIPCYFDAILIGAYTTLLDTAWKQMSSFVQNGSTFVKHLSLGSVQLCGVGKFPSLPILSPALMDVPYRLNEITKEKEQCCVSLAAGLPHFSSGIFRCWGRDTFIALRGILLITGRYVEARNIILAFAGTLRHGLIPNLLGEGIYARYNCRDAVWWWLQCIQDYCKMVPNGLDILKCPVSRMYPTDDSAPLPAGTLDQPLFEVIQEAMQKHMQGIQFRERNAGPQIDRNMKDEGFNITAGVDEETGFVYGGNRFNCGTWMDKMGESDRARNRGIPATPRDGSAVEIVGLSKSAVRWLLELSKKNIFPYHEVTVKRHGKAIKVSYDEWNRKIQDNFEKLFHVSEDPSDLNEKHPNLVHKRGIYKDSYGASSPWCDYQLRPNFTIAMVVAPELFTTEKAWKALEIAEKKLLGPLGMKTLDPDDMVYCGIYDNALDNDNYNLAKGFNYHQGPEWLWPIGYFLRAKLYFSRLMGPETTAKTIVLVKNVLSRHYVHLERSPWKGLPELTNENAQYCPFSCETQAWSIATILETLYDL
Chain of sucrase (P23739 1014-1841 limits assumed): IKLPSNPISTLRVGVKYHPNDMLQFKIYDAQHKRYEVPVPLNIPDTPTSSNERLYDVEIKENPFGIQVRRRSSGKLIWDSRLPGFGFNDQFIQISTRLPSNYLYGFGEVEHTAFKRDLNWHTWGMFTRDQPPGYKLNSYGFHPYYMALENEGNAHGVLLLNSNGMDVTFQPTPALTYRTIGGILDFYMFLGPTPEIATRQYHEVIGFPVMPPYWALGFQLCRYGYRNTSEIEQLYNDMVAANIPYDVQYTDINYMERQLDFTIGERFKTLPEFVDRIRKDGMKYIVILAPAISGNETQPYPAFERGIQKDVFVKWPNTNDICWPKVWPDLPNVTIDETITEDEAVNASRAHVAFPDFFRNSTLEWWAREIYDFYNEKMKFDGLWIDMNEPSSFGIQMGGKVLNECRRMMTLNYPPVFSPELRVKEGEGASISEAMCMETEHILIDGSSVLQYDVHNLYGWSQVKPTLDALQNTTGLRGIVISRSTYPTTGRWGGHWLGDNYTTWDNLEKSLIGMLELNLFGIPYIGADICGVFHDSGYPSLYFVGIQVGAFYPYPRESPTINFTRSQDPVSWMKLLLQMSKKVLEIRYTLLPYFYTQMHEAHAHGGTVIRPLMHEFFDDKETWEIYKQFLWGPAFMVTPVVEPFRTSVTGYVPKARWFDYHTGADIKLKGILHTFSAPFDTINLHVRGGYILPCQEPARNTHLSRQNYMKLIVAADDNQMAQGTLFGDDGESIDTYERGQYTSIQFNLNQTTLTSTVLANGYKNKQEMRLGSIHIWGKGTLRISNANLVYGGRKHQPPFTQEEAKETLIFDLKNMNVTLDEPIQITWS
Chain of sucrase (P23739 1-1013 partner limits assumed): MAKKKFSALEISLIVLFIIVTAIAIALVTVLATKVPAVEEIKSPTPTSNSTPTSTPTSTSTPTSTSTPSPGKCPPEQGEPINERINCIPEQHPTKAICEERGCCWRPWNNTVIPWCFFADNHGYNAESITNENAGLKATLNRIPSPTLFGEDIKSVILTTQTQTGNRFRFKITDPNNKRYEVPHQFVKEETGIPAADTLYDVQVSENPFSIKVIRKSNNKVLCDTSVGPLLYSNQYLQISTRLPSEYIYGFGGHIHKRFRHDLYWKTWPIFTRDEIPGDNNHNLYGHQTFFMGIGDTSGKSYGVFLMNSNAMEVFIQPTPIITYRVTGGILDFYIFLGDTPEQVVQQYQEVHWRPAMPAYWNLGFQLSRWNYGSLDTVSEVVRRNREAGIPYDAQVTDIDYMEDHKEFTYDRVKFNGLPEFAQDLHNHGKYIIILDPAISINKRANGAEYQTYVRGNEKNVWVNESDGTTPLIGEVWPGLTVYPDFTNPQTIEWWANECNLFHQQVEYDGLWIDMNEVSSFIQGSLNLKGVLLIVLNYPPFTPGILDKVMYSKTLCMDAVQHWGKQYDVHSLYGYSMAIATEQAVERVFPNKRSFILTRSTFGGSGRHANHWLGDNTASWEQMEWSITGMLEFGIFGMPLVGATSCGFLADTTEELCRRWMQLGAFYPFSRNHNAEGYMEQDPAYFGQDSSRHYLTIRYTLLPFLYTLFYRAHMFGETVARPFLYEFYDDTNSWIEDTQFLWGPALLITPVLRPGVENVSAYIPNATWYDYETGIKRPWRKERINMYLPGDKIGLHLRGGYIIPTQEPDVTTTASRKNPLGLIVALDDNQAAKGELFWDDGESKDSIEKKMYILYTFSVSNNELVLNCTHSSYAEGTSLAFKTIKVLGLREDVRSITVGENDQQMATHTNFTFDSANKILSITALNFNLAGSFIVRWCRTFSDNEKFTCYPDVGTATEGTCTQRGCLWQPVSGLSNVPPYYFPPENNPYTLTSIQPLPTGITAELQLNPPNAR

Which “plasma concentration of AMP-DNM” value ([1]; C57Bl/6J mice, 25 mg · kg body wt−1 · day−1 for 14 days, mean ± SE) does the source give for `OC[C@@H]1[C@@H](O)[C@H](O)[C@@H](O)CN1CCCCCOCC12CC3CC(CC(C3)C1)C2` [AMP-DNM, N-(5′-adamantane-1′-yl-methoxy)-pentyl-1-deoxynojirimycin] here?
The value was 108 ± 6 nM.

And the plasma half-life ([1]; mice)?
The plasma half-life was ~ 3.1 h.

And the “accumulation with daily exposure” value ([2]; daily exposure over 28 days)?
The value was “does not accumulate”.

What about the “in vivo metabolism (mass spectrometric analysis of urine and plasma)” value ([2]; in vivo) of the same compound?
Its value is “No significant in vivo metabolism”.

And the maximal plasma concentration [2, 16]?
Its maximal plasma concentration is 5 µmol/L.

And the “time of maximal plasma concentration” value [2, 16]?
The value was 30 min.

What about the “inhibition of sphingomyelinase activity” value (sphingomyelinase) of the same compound?
Its value is “no significant inhibition”.

And the “Cer, liver” value (ob/ob mice [3]; [17])?
Its value is 95.9 ± 11.6 nmol/mg protein.

And the “Cer, muscle” value (ob/ob mice [3]; [17])?
Its value is 1.29 ± 0.24 nmol/mg protein.

And the “GlcCer, liver” value (ob/ob mice [3]; [17])?
Its value is 2.24 ± 0.14 nmol/mg protein.

And the “GlcCer, muscle” value (ob/ob mice [3]; [17])?
Its value is 1.41 ± 0.16 nmol/mg protein.

What about the “decrease of glucosylceramide content of muscle” value (ob/ob mice [3]; 25 mg · kg−1 · day−1, two weeks) of the same compound?
The value was 45 ± 23%.

And the “TNF-α-increased cell surface levels of GM3 gangliosides” value (3T3-L1 adipocytes [4])?
The value was “blocked”.

And the fasting blood glucose ([5]; 5 mg · kg−1 · day−1 oral gavage)?
The fasting blood glucose was 9.46 ± 0.26 mmol/L.

And the fasting blood glucose ([5]; 25 mg · kg−1 · day−1 oral gavage)?
Its fasting blood glucose is 7.74 ± 0.40 mmol/L.

What about the “reduction of ganglioside GM3 in liver” value (C57Bl/6J mice; [18]) of the same compound?
Its value is 28 ± 6%.

What about the “reduction of liver glucosylceramide” value (C57Bl/6J mice; [18]) of the same compound?
The value was 41 ± 5%.

And the “Cer, liver” value (C57Bl/6J mice; [19])?
Its value is 10.31 ± 0.96 nmol/mg protein.

What about the “Cer, muscle” value (C57Bl/6J mice; [19]) of the same compound?
The value was 1.47 ± 0.22 nmol/mg protein.

What about the “GlcCer, liver” value (C57Bl/6J mice; [19]) of the same compound?
Its value is 1.24 ± 0.09 nmol/mg protein.

And the “GlcCer, muscle” value (C57Bl/6J mice; [19])?
Its value is 0.89 ± 0.22 nmol/mg protein.

And the Ceramide (3T3-L1 adipocytes [6]; [20])?
Its Ceramide is 1,241 ± 99 pmol/well.

And the GM3 (3T3-L1 adipocytes [6]; [20])?
The GM3 was 1,988 ± 169 pmol/well.

And the Ceramide (3T3-L1 adipocytes [6]; without insulin)?
The Ceramide was 1,241 ± 88 pmol/well.

And the GM2 (3T3-L1 adipocytes [6]; without insulin)?
The GM2 was 267 ± 18 pmol/well.

And the GM3 (3T3-L1 adipocytes [6]; without insulin)?
The GM3 was 2,205 ± 138 pmol/well.

What about the “inhibition of endoplasmic reticulum–trimming α-glucosidases” value [7] of the same compound?
Its value is “no significant inhibition”.

What about the “effect on cytosolic debranching enzyme” value [8] of the same compound?
The value was “unaffected”.

What about the “Liver Ceramide” value (ZDF rats [9]; 5 mg · kg−1 · day−1, 10 weeks) of the same compound?
The value was 416 ± 24 nmol/g wet wt.

What about the “Liver GDA1” value (ZDF rats [9]; 5 mg · kg−1 · day−1, 10 weeks) of the same compound?
Its value is 15.5 ± 1.7 nmol/g wet wt.

And the “Liver GM1” value (ZDF rats [9]; 5 mg · kg−1 · day−1, 10 weeks)?
Its value is 11.4 ± 2.2 nmol/g wet wt.

And the “Liver GM2” value (ZDF rats [9]; 5 mg · kg−1 · day−1, 10 weeks)?
The value was 5.9 ± 0.9 nmol/g wet wt.

What about the “Liver GM3” value (ZDF rats [9]; 5 mg · kg−1 · day−1, 10 weeks) of the same compound?
The value was 21.3 ± 2.9 nmol/g wet wt.

What about the “Liver Glucosylceramide” value (ZDF rats [9]; 5 mg · kg−1 · day−1, 10 weeks) of the same compound?
The value was 53.4 ± 5.7 nmol/g wet wt.

What about the “Liver Ceramide” value (ZDF rats [9]; 25 mg · kg−1 · day−1, 10 weeks) of the same compound?
The value was 451 ± 37 nmol/g wet wt.

What about the “Liver GDA1” value (ZDF rats [9]; 25 mg · kg−1 · day−1, 10 weeks) of the same compound?
Its value is 7.9 ± 0.9 nmol/g wet wt.

And the “Liver GM1” value (ZDF rats [9]; 25 mg · kg−1 · day−1, 10 weeks)?
The value was 5.6 ± 1.1 nmol/g wet wt.

What about the “Liver GM2” value (ZDF rats [9]; 25 mg · kg−1 · day−1, 10 weeks) of the same compound?
The value was 4.8 ± 0.8 nmol/g wet wt.

What about the “Liver GM3” value (ZDF rats [9]; 25 mg · kg−1 · day−1, 10 weeks) of the same compound?
The value was 17.3 ± 2.7 nmol/g wet wt.

And the “Liver Glucosylceramide” value (ZDF rats [9]; 25 mg · kg−1 · day−1, 10 weeks)?
The value was 47.4 ± 5.2 nmol/g wet wt.

What about the “inhibition of acid α-glucosidase activity” value (acid α-glucosidase) of the same compound?
Its value is “no significant inhibition”.

What about the “TNF-α-impaired insulin receptor autophosphorylation, IRS-1 tyrosine phosphorylation and Ser-473 phosphorylation of Akt” value (3T3-L1 adipocytes [10]) of the same compound?
Its value is “significantly ameliorated”.

And the plasma half-life [11]?
Its plasma half-life is about 4.2 h.

What about the pIC50 (sucrase) of the same compound?
The pIC50 was 5.35.

What about the “decrease in hepatic glucose production (Ra)” value (ob/ob mice [12]) of the same compound?
The value was ~ 26%.

And the “increase in glucose disposal (Rd)” value (ob/ob mice [12])?
The value was ~ 29%.

What about the whole-body insulin sensitivity (ob/ob mice [12]) of the same compound?
The whole-body insulin sensitivity was “marked improvement”.

And the pIC50 (maltase)?
Its pIC50 is 4.74.

What about the overt toxicity (rodents) of the same compound?
The overt toxicity was “did not result in any overt toxicity”.

And the A1C (ZDF rats [13]; 25 mg · kg−1 · day−1, 9 weeks)?
The A1C was 6.31 ± 0.68%.

What about the A1C (ZDF rats [13]; 60 mg · kg body wt−1 · day−1, 10 weeks, separate experiment) of the same compound?
Its A1C is 5.4 ± 0.4%.

What about the “triglyceride concentration in liver” value (ob/ob mice [14]; AMP-DNM-fed ob/ob mice) of the same compound?
Its value is 80 ± 11 nmol/mg liver.

And the blood glucose concentrations (ob/ob mice [14]; [21])?
The blood glucose concentrations was “pronounced reduction”.

What about the “effect on body weight or food intake” value (ob/ob mice [14]; [21]) of the same compound?
Its value is “no significant effect”.

And the A1C concentration (ob/ob mice [14]; ob/ob mice, 25 mg · kg body wt−1 · day−1 for 9 weeks)?
Its A1C concentration is 4.82 ± 0.85%.

And the “AUC of blood glucose concentrations, oral glucose tolerance test” value (ob/ob mice [14]; ob/ob mice, 25 mg/kg for 8 days, glucose 1 g/kg body wt, ± SD)?
The value was 13.21 ± 1.43 arbitrary units per minute.

What about the “effect on glycogen synthase” value (glycogen synthase) of the same compound?
Its value is “unaffected”.

What about the “recovered after in vitro incubation with microsomes” value [15] of the same compound?
Its value is “More than 90%”.
